Test results as given in PubChem BioAssay AID488885 (Broad Institute, 2010).
Inconclusive results are not listed. Active and inactive are the calls of the source.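 Rule for the calls: active = compounds raising caspase signal whose fitted half-max concentration is within ten times the top valid dose; inconclusive = flat curve with moderate caspase rise, or unreliable fit; inactive = flat near zero, too weak, or opposite direction.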

Assays:
[1] = apoptosis induction, Mcl1-reliant cancer line – cell-based, HMC1-8 Mcl1-dependent, CaspaseGlo luminescence, dry powder, selectivity assay for A1 inhibitor project, dose response (AID 488885); details: HMC1-8 (Mcl1-dependent) caspase activation, CaspaseGlo luminescence, 4 h; at 150 µM (top of the series)
How it was run: (§1)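 Compound dosing: pin-transferred compound; material: Low-A1 HMC 1-8 human cancer cells; timing: 4 h compound exposure at 37 °C, then 1 h CaspaseGlo; measured by: luminescence with CaspaseGlo reagent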

[2] = tested on: HMC1-8 (Mcl1-dependent) caspase activation, CaspaseGlo luminescence, 4 h; experiment: as above
How it was run: as §1

| Structure (SMILES) | caspase activation [1] | AC50 [2] |
| --- | --- | --- |
| O=C(Oc1cccc(/C=N/Nc2nc(Nc3ccccc3)nc(N3CCOCC3)n2)c1)c1ccco1 | 3.81% (inactive) | – |
| C=C1[C@@H](C)[C@H]2[C@H](Cc3ccccc3)NC(=O)[C@]23OC(=O)/C=C\[C@H](O)CCC[C@@H](C)C/C=C/[C@H]3[C@@H]1O | 4.5% (inactive) | – |
| C/C1=C/C(=O)O[C@@H]2C[C@@H](CC[C@H](C)/C=C\CC1)O[C@@](O)(C1CSC(=O)N1)C2 (stereo not given in full) | 3.84% (inactive) | – |
| Cn1c(=NC(=O)CCl)sc2ccccc21 | -4.38% (inactive) | – |
| O=C(CCl)N=c1sccn1Cc1ccccc1Cl | -18.4% (inactive) | – |
| CC(=O)OC(C)(C)/C=C/C(=O)[C@](C)(O)C1[C@H](O)C[C@@]2(C)C3CC=C4C(C[C@H](O)C(=O)C4(C)C)[C@]3(C)C(=O)C[C@]12C (stereo not given in full) | 17.2% (inactive) | – |
| COc1cc(/C=C(/C#N)c2nc3ccccc3[nH]2)ccc1OCC(=O)Nc1ccccc1C(C)C | 13.5% (inactive) | – |
| C=C1[C@@H](C)[C@H]2[C@H](Cc3ccccc3)NC(=O)[C@]23[C@H](OC(C)=O)/C=C/[C@](C)(O)C(=O)[C@@H](C)C/C=C/[C@H]3[C@@H]1O | -0.0184% (inactive) | – |
| Cc1ccc(Sc2c([N+](=O)[O-])c(=O)n(C)c3ccccc23)cc1 | -9.5% (inactive) | – |
| CC(C)(C)n1nc(-c2ccc(Cl)cc2)c2c(N)ncnc21 | – | 44.9 µM |
